The target of the first test is D(2) dopamine receptor (Rattus norvegicus, UniProt P61169). The test is described as follows: Inhibition constant against dopamine receptor D2 in rat. An outline of the steps:
(§1)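 Filtered on protamine-pretreated (0.2%) GF/B filters, washed with cold 50 mM Tris-HCl pH 7.4, gamma-counted. Nonspecific binding defined with 10 μM (+)-butaclamol. Scatchard and competition data fitted by iterative nonlinear least squares.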
Sequence of D(2) dopamine receptor (P61169 whole entry): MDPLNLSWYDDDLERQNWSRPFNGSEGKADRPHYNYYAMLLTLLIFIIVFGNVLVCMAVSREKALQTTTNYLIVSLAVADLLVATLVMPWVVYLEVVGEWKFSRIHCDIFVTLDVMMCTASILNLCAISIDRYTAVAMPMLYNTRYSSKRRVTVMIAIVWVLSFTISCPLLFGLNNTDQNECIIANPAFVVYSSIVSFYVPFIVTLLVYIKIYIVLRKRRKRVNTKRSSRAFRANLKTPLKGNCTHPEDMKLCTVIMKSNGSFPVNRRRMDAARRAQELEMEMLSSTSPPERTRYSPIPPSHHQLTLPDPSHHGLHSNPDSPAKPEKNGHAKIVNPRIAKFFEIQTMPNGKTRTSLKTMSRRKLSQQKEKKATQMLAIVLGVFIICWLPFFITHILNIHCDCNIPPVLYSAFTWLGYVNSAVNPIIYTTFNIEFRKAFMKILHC
With `CCN1CCC[C@H]1CNC(=O)c1cc(I)cc2c1OCC2`, the inhibition constant Ki (as a rule, the dissociation constant of the complex between target and ligand, obtained from inhibition or displacement) was 0.106 nM.

With `CCN1CCC[C@@H]1CNC(=O)c1cccc(OC)c1OCCF`, the Ki is 13 nM.

For `CCN1CCC[C@H]1CNC(=O)c1cc(CCCF)cc(OC)c1OC`, the Ki came out at 0.02 nM.

`CCN1CCC[C@H]1CNC(=O)c1c(OC)ccc(I)c1O` [IOLOPRIDE] yielded a Ki of 0.43 nM.

Compound `CCN1CCC[C@H]1CNC(=O)c1cc(I)ccc1OC` [IODOPRIDE] yielded a Ki of 3 nM.

Compound `CCN1CCC[C@H]1CNC(=O)c1c(O)c(I)cc(OC)c1OC` [IOXIPRIDE] yielded a Ki of 0.019 nM.

As for `CCN1CCC[C@H]1CNC(=O)c1c(OC)ccc(S(N)(=O)=O)c1I` [IODOSULPIRIDE], the Ki was determined as 1.5 nM.

In the case of `CCN1CCC[C@H]1CNC(=O)c1cc(I)cc(OC)c1OC` [EPIDEPRIDE], the Ki came to 0.025 nM.

`COc1cc(Br)cc(C(=O)NC[C@@H]2CCCN2Cc2ccc(F)cc2)c1OC` returned a Ki of 0.147 nM.

The species entered for another test is Rattus norvegicus. It is filed as functional, Striatum, Membrane.
Regarding `C=CCN1CC[C@]23c4c5ccc(O)c4O[C@H]2C(=O)CC[C@@]3(O)[C@H]1C5` [NALOXONE], the inhibitory constant (Ki) is above 10000 nM.

Compound `CC(C)(C)[C@@]1(O)CCN2C[C@@H]3c4ccccc4CCc4cccc(c43)[C@H]2C1` showed a Ki of 1.05 nM.

Compound `NCCc1c[nH]c2ccc(O)cc12` [SEROTONIN] gave a Ki above 5000 nM.

`CN1[C@@H]2CC[C@H]1C[C@@H](OC(=O)C(CO)c1ccccc1)C2` (some centres not stated) [ATROPINE] showed an inhibition constant (Ki) above 10000 nM.

The species named for a further test is Rattus norvegicus. It is filed as functional, Striatum, Membrane. The source holds these as a separate data set.
Take `C=CCN1CC[C@]23c4c5ccc(O)c4O[C@H]2C(=O)CC[C@@]3(O)[C@H]1C5` [NALOXONE]: the Ki was above 10000 nM.

Regarding `CCCN1CCC[C@@H]2Cc3n[nH]cc3C[C@H]21` [QUINPIROLE], the Ki was determined as 8000 nM.

For `CC(C)(C)[C@@]1(O)CCN2C[C@@H]3c4ccccc4CCc4cccc(c43)[C@H]2C1`, the affinity, expressed as Ki, was 0.4 nM.

Turning to `CN1[C@@H]2CC[C@H]1C[C@@H](OC(=O)C(CO)c1ccccc1)C2` (some centres not stated) [ATROPINE], the inhibition constant Ki was above 10000 nM.

Consider `COC(=O)[C@@H]1[C@H]2C[C@H]3c4[nH]c5ccccc5c4CCN3C[C@@H]2CC[C@@H]1O` [YOHIMBINE], for which the Ki amounted to 505 nM.

For another test, the species on record is Rattus norvegicus. In words: Inhibition constant on radiolabeled [125I]FIDA1 binding to rat striatal membranes. On the set-up: species or system Striatum, Membrane. An outline of the steps: as §1
Regarding `CCc1cc(Cl)c(OC)c(C(=O)NC[C@@H]2CCCN2CC)c1O` [ETICLOPRIDE], the Ki came out at 0.014 nM.

In the case of `CCN1CCC[C@H]1CNC(=O)c1c(O)c(Cl)cc(Cl)c1OC` [RACLOPRIDE], the Ki stood at 2.31 nM.

The species entered for the next test is Rattus norvegicus. In words: Inhibition constant on radiolabeled [125I]FIDA2 binding to rat striatal membranes. On the set-up: species or system Striatum, Membrane. An outline of the steps: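 Rat striatal membrane homogenate (40–60 μg protein) incubated with 125I-labeled ligand ± competitors in 0.2 mL assay buffer, 15 min at 37 °C with stirring. Filtered on protamine-pretreated (0.2%) GF/B filters, washed with cold 50 mM Tris-HCl pH 7.4, gamma-counted. Nonspecific binding defined with 10 μM (+)-butaclamol. Scatchard and competition data fitted by iterative nonlinear least squares.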
Compound `CCc1cc(Cl)c(OC)c(C(=O)NC[C@@H]2CCCN2CC)c1O` [ETICLOPRIDE] showed a Ki of 0.06 nM.

Compound `CCN1CCC[C@H]1CNC(=O)c1c(O)c(Cl)cc(Cl)c1OC` [RACLOPRIDE] returned a Ki of 5 nM.

(Values after ChEMBL document CHEMBL1126811, “Fluorinated and iodinated dopamine agents: D2 imaging agents for PET and SPECT” (J Med Chem, 1993).)
